Values after ≈ are worked out from the molar mass of the structure shown.
Tests used:
[1] = Inhibition of wild type HIV1 NL4-3 reverse transcriptase infected in human TZM-b1 cells after 2 days by bright Glo-luciferase reporter gene assay; assay type: cell-based; details: Human immunodeficiency virus 1, NL4-3, TZM-b1, 48 h
In short: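 Anti-HIV activity against HIV-1 NL4-3 replication in TZM-bl cells, read out by luciferase gene expression. EC50 values from at least three experiments (n = 3). Top test concentration 100 ng/mL for the newly made series.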

[2] = Inhibition of rilpivirine-resistant HIV1 NL4-3 reverse transcriptase E138K/M184I double mutant infected in human TZM-b1 cells after 2 days by bright Glo-luciferase reporter gene assay; assay type: cell-based; details: Human immunodeficiency virus 1, NL4-3, TZM-b1, 48 h
In short: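 TZM-bl cells infected with NL4-3 variant carrying E138K or E138K+M184I RT mutations; EC50 from luciferase reporter gene expression. Test compounds up to 100 ng/mL highest concentration; at least three experiments (n = 3). Run in parallel with wild-type NL4-3 and reference drug.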

[3] = Octanol-water partition coefficient, log P of the compound at pH 7.4 after 24 hrs by HPLC method; assay type: physicochemical; details: pH 7.4, 24 h
Liver [4] = assay: (§1) Half life in human liver microsomes at 1 uM pretreated up to 45 mins followed by NADPH addition by LC/MS/MS analysis; assay type: ADME, microsome; details: microsomes, 1 µM
In short: (§2)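 Remaining parent was quantified by LC/MS/MS at several time points to give t1/2 (min). Data from at least two experiments in parallel.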

Liver [5] = assay: (§3) Half life in human liver S9 fractions at 1 uM measured pretreated up to 45 mins followed by NADPH addition by LC/MS/MS analysis; assay type: ADME, tissue-based; details: s9, 1 µM; in short: as §2
Plasma = assay: (§4) Half life in human plasma at 10 ug/ml by LC/MS/MS analysis; assay type: ADME, cell-free
TZM = assay: (§5) Cytotoxicity against human TZM-bl cells infected with HIV1 NL4-3; assay type: cell-based; details: tzm
[6] = Inhibition of wild-type HIV-1 3B reverse transcriptase infected in human MT4 cells assessed as reduction in virus-induced cytopathic effect after 5 days by MTT assay; assay type: cell-based; details: Human immunodeficiency virus 1, 3B, MT4, 120 h
[7] = Aqueous solubility of the compound in phosphate buffer at pH 7.4 after 4 hrs by HPLC-UV analysis; assay type: physicochemical
In short: (§6)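 Aqueous solubility measured by HPLC at pH 2.0 and at pH 7.4.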

[8] = Aqueous solubility of the compound in 0.01 M HCl at pH 2 after 4 hrs by HPLC-UV analysis; assay type: physicochemical; in short: as §6
[9] = system: Human immunodeficiency virus 1; assay: Fold resistance, ratio of EC50 for rilpivirine-resistant HIV1 NL4-3 reverse transcriptase E138K mutant to EC50 for wild type HIV1 NL4-3 reverse transcriptase
In short: (§7)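 Fold change calculated as EC50 against the resistant NL4-3 variant (E138K or E138K+M184I) divided by EC50 against wild-type NL4-3, both measured in parallel in TZM-bl cells by luciferase reporter expression.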

[10] = system: Human immunodeficiency virus; assay: Fold resistance, ratio of EC50 for rilpivirine-resistant HIV1 NL4-3 reverse transcriptase E138K/M184I double mutant to EC50 for wild type HIV1 NL4-3 reverse transcriptase; in short: as §7
[11] = as §1; assay type: ADME, microsome; details: liver microsomes; in short: as §2
[12] = as §3; assay type: ADME, tissue-based; details: liver S9 fraction; in short: as §2
[13] = as §4; assay type: ADME, cell-free
[14] = as §5; assay type: cell-based; details: TZM-bl cells infected with HIV1 NL4-3

| SMILES | EC50 [1] [nM] | EC50 [2] [nM] | logP [3] | t1/2 (Liver [4]) [h] | t1/2 (Liver [5]) [h] | t1/2 (Plasma) [h] | CC50 (TZM) [nM] | EC50 [6] [nM] | solubility at 4 h [7] [µg/mL] | solubility at 4 h [8] [µg/mL] | Ratio EC50 [9] | Ratio EC50 [10] | half-life at 1 µM [11] [h] | half-life at 1 µM [12] [h] | half-life at 10 ug/ml [13] [h] | CC50 [14] [nM] |
| --- | --- | --- | --- | --- | --- | --- | --- | --- | --- | --- | --- | --- | --- | --- | --- | --- |
| Cc1cc(/C=C/C#N)cc(C)c1Nc1ccnc(Nc2ccc(C#N)cc2)n1 [RILPIVIRINE] | 0.44 | 2.38 | > 5 | 1.8 | 1.7 | 92 | > 273 | – | – | – | – | – | – | – | – | – |
| Cc1cc(C#N)cc(C)c1Oc1nc(Nc2ccc(C#N)cc2)nc(N)c1Br [ETRAVIRINE] | – | – | – | – | – | – | – | > 1.5 | – | – | – | – | – | – | – | – |
| Cc1cc(/C=C/C#N)cc(C)c1Oc1cc(Nc2ccc(C#N)cc2)c(N)cc1C(=O)NN | 11.6 | – | 2.31 | 0.6 | 0.65 | 8 | > 228 | – | 2.4 (≈ 5.47 µM) | 89.6 (≈ 204 µM) | – | – | – | – | – | – |
| Cc1cc(/C=C/C#N)cc(C)c1Oc1cc(Nc2ccc(C#N)cc2)c(N)cc1C(=O)NCCCl | 3.29 | 17.3 | > 5 | 1.02 | 1.23 | 8 | > 206 | – | 1.59 (≈ 3.27 µM) | 9.53 (≈ 19.6 µM) | 2.6 | 5.2 | – | – | – | – |
| Cc1cc(/C=C/C#N)cc(C)c1Oc1cc(Nc2ccc(C#N)cc2)c(N)cc1C(=O)N1CC(F)(F)C1 | 13.4 | – | 3.58 | – | – | – | – | – | 6.59 (≈ 13.2 µM) | 57.6 (≈ 115 µM) | – | – | 0.233 | 0.233 | 57 | > 200 |
| Cc1cc(/C=C/C#N)cc(C)c1Oc1cc(Nc2ccc(C#N)cc2)c(N)cc1C(=O)NCCCO | 24.9 | – | 3.22 | – | – | – | > 208 | – | 1.01 (≈ 2.1 µM) | 19.9 (≈ 41.3 µM) | 0.9 | – | – | – | – | – |
| Cc1cc(/C=C/C#N)cc(C)c1Oc1cc(Nc2ccc(C#N)cc2)c(N)cc1C(=O)N1CC1 | 3.33 | 16.7 | 2.21 | 2.63 | 1.83 | 12 | > 223 | – | 1.2 (≈ 2.67 µM) | 94.2 (≈ 210 µM) | 2.6 | 5 | – | – | – | – |
| COCCOC(=O)c1cc(N)c(Nc2ccc(C#N)cc2)cc1Oc1c(C)cc(/C=C/C#N)cc1C | 1.52 | 9.54 | > 5 | 0.317 | 0.158 | 62 | > 207 | – | 0.77 (≈ 1.6 µM) | 1.64 (≈ 3.4 µM) | 2.9 | 6.3 | – | – | – | – |
| Cc1cc(/C=C/C#N)cc(C)c1Oc1cc(Nc2ccc(C#N)cc2)c(N)cc1C(=O)OCCC#N | 1.11 | 4.61 | > 5 | 0.283 | 0.2 | 32 | > 210 | – | 0.36 (≈ 0.754 µM) | 0.94 (≈ 1.97 µM) | 2.4 | 4.1 | – | – | – | – |
| Cc1cc(/C=C/C#N)cc(C)c1Oc1cc(Nc2ccc(C#N)cc2)c(N)cc1C(N)=O | – | – | 3.53 | 1.5 | 1.8 | 65 | – | – | – | – | – | – | – | – | – | – |
